Assay type in all cases: functional
Assay [1] concerns Candida albicans. The assay can be described thus: Antifungal activity against Candida albicans MTCC 227 at 30 ug/ml after 48 hrs by agar cup diffusion method. The note with it: MTCC 227, 48 h, read-out: DIZ. A digest of the protocol: (§1)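 Agar cup diffusion on autoclaved potato dextrose agar plates. Each plate was spread with 0.5 ml of a week-old culture, and test solutions at 30 and 100 per ml were added to cups. Plates were held at 28 °C for 48 h, and inhibition zone diameters were read in mm. Acetone served as the solvent control and amphotericin-B as the reference.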

Assay [2] deals with Candida albicans. Nature of the assay: Antifungal activity against Candida albicans MTCC 227 at 100 ug/ml after 48 hrs by agar cup diffusion method. The note with it: MTCC 227, 48 h, read-out: DIZ. An outline of the steps:
as §1

In a further assay the test system is Pseudomonas aeruginosa. Nature of the assay: Antibacterial activity against Pseudomonas aeruginosa MTCC 741 by broth dilution method. A digest of the protocol:
(§2)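 MIC by broth dilution in nutrient broth. Test bacteria were kept on nutrient agar slants and subcultured in Petri dishes before testing.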

In a further assay the test system is Staphylococcus aureus. The assay can be described thus: Antibacterial activity against Staphylococcus aureus MTCC 96 by broth dilution method. A digest of the protocol: as §2
The test system of the next assay is Aspergillus flavus. The assay can be described thus: Antifungal activity against Aspergillus flavus MTCC 277 at 100 ug/ml after 48 hrs by agar cup diffusion method. The note with it: MTCC 277, 48 h, read-out: DIZ. A digest of the protocol:
as §1

Assay [3] has as its system Aspergillus niger. Nature of the assay: Antifungal activity against Aspergillus niger MTCC 1344 at 30 ug/ml after 48 hrs by agar cup diffusion method. Particulars: MTCC 1344, 48 h, read-out: DIZ. A digest of the protocol: as §1
The subject of another assay is Saccharomyces cerevisiae. Nature of the assay: Antifungal activity against Saccharomyces cerevisiae MTCC 36 at 100 ug/ml after 48 hrs by agar cup diffusion method. The note with it: MTCC 36, 48 h, read-out: DIZ. A digest of the protocol: as §1
Assay [4] relates to Aspergillus niger. Nature of the assay: Antifungal activity against Aspergillus niger MTCC 1344 at 100 ug/ml after 48 hrs by agar cup diffusion method. The note with it: MTCC 1344, 48 h, read-out: DIZ. A digest of the protocol:
as §1

The test system of the next assay is Escherichia coli. The assay can be described thus: Antibacterial activity against Escherichia coli MTCC 443 by broth dilution method. A digest of the protocol: as §2
For the next assay, the system named is Bacillus subtilis. Nature of the assay: Antibacterial activity against Bacillus subtilis MTCC 441 by broth dilution method. A digest of the protocol:
as §2

The test system of assay [5] is Staphylococcus epidermidis. Nature of the assay: Antibacterial activity against Staphylococcus epidermidis MTCC 435 by broth dilution method. A digest of the protocol:
as §2

Values after ≈ are worked out from the molar mass of the structure shown.

`FC(F)(F)C(F)(F)C(F)(F)C(F)(F)C(F)(F)C(F)(F)CCn1cc(COc2nc(-c3ccccc3)nc3ccccc23)nn1`: the zone of inhibition at 30 µg/mL with Candida albicans [1] and in the assay on Aspergillus niger [3] was 8 mm in each case. Besides, the zone of inhibition at 100 µg/mL in the assay with Candida albicans [2] is 11 mm; in the assay with Aspergillus flavus it was 9 mm; with Saccharomyces cerevisiae it was 9 mm; in the assay on Aspergillus niger [4], 11 mm. The minimal inhibitory concentration (MIC) in the assay with Pseudomonas aeruginosa amounted to 75 µg/mL (≈ 115 µM); in the assay with Staphylococcus aureus it was 75 µg/mL (≈ 115 µM); against Escherichia coli, 75 µg/mL (≈ 115 µM); against Bacillus subtilis it was 150 µg/mL (≈ 231 µM); in assay [5], 75 µg/mL (≈ 115 µM).
For `FC(F)(F)c1nc(OCc2cn(CCC(F)(F)C(F)(F)C(F)(F)C(F)(F)C(F)(F)C(F)(F)C(F)(F)C(F)(F)F)nn2)c2ccccc2n1`, the zone of inhibition at 100 µg/mL in the assay with Candida albicans [2] and with Aspergillus niger [4] was 9 mm in each case. Also, the MIC (against Pseudomonas aeruginosa; against Staphylococcus aureus; against Escherichia coli; with Bacillus subtilis; in assay [5]) was 150 µg/mL (≈ 202 µM) in each case.
Regarding `O=c1c2ccccc2nc(-c2c(F)cccc2F)n1Cc1cn(CCC(F)(F)C(F)(F)C(F)(F)C(F)(F)C(F)(F)C(F)(F)F)nn1`, the zone of inhibition at 30 µg/mL in the assay on Candida albicans [1] and in the assay with Aspergillus niger [3] was 7 mm each time. The zone of inhibition at 100 µg/mL in the assay with Candida albicans [2] and in the assay with Aspergillus niger [4] was 10 mm each time. The MIC (against Pseudomonas aeruginosa; against Staphylococcus aureus; with Escherichia coli; in the assay with Bacillus subtilis; in assay [5]) was 150 µg/mL (≈ 219 µM) throughout.
With `O=c1c2ccccc2nc(C(F)(F)F)n1Cc1cn(CCC(F)(F)C(F)(F)C(F)(F)C(F)(F)C(F)(F)C(F)(F)C(F)(F)C(F)(F)F)nn1`, the zone of inhibition at 30 µg/mL in the assay on Candida albicans [1] and with Aspergillus niger [3] was 7 mm each time. The zone of inhibition at 100 µg/mL with Candida albicans [2], with Aspergillus flavus, in the assay on Saccharomyces cerevisiae and in the assay on Aspergillus niger [4] was 9 mm throughout. Besides, the MIC (in the assay on Pseudomonas aeruginosa; in the assay with Staphylococcus aureus; in the assay on Escherichia coli; in the assay on Bacillus subtilis; in assay [5]) was 75 µg/mL (≈ 101 µM) throughout.
`C#CCOc1nc(-c2ccccc2)nc2ccccc12`: the zone of inhibition at 30 µg/mL in the assay with Candida albicans [1] and in the assay with Aspergillus niger [3] was 7 mm in each case. Besides, the zone of inhibition at 100 µg/mL with Candida albicans [2] and with Aspergillus niger [4] was 10 mm in each case. Further, the MIC (against Pseudomonas aeruginosa; with Staphylococcus aureus; against Escherichia coli; against Bacillus subtilis; in [5]) was 150 µg/mL (≈ 576 µM) throughout.
Consider `CC1(C)S[C@@H]2[C@H](NC(=O)Cc3ccccc3)C(=O)N2[C@H]1C(=O)O` [PENICILLIN G], for which the MIC in the assay with Pseudomonas aeruginosa amounted to 12.5 µg/mL (≈ 37.4 µM); against Staphylococcus aureus it was 6.25 µg/mL (≈ 18.7 µM); against Escherichia coli it was 6.25 µg/mL (≈ 18.7 µM); against Bacillus subtilis, 1.53 µg/mL (≈ 4.56 µM); in [5], 3.12 µg/mL (≈ 9.35 µM).
Regarding `CN[C@@H]1[C@H](O[C@H]2[C@H](O[C@H]3[C@H](O)[C@@H](O)[C@H](N=C(N)N)[C@@H](O)[C@@H]3N=C(N)N)O[C@@H](C)[C@]2(O)C=O)O[C@@H](CO)[C@H](O)[C@H]1O` [STREPTOMYCIN], the MIC stood at 3.12 µg/mL (≈ 5.37 µM) with Pseudomonas aeruginosa; 1.56 µg/mL (≈ 2.68 µM) against Staphylococcus aureus; 3.12 µg/mL (≈ 5.37 µM) in the assay with Escherichia coli; 6.25 µg/mL (≈ 10.7 µM) with Bacillus subtilis; 1.56 µg/mL (≈ 2.69 µM) in assay [5].

Source of the values: ChEMBL document CHEMBL1154719, “Click chemistry: studies on the synthesis of novel fluorous tagged triazol-4-yl substituted quinazoline derivatives and their biological evaluation--theoretical and experimental validation” (2010).
